Tests used:
[1] = target: Heat shock protein HSP 90-alpha (Homo sapiens, UniProt P07900); test: Displacement of GM-FITC from full-length recombinant human Hsp90-alpha after 4 hrs by fluorescence polarization assay
NCI-H460 = test: Cytotoxicity against human NCI-H460 cells assessed as growth inhibition after 72 hrs by SRB assay; assay type: functional, cell-based; conditions: NCI-H460, 72 h
Procedure, shortened: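 NCI-H460 cells grown in RPMI-1640 with 10% heat-inactivated FBS, seeded at about 10% confluence and allowed 24 h recovery. Exposed to graded drug concentrations or solvent for 72 h. Surviving fraction measured by sulforhodamine B. IC50 is the concentration giving a 50% drop in cell number vs vehicle, from dose-response curve fitting; mean of n=4 with SD.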

[2] = target: Heat shock protein HSP 90-beta (Homo sapiens) (UniProt P08238); test: Inhibition of HSP90 in human A431 cells overexpressing EGFR assessed as downregulation of AKT protein expression after 24 hrs by Western blot analysis; assay type: cell-based; conditions: A-431
Heat shock protein HSP 90-beta (Homo sapiens), sequence (P08238 whole entry): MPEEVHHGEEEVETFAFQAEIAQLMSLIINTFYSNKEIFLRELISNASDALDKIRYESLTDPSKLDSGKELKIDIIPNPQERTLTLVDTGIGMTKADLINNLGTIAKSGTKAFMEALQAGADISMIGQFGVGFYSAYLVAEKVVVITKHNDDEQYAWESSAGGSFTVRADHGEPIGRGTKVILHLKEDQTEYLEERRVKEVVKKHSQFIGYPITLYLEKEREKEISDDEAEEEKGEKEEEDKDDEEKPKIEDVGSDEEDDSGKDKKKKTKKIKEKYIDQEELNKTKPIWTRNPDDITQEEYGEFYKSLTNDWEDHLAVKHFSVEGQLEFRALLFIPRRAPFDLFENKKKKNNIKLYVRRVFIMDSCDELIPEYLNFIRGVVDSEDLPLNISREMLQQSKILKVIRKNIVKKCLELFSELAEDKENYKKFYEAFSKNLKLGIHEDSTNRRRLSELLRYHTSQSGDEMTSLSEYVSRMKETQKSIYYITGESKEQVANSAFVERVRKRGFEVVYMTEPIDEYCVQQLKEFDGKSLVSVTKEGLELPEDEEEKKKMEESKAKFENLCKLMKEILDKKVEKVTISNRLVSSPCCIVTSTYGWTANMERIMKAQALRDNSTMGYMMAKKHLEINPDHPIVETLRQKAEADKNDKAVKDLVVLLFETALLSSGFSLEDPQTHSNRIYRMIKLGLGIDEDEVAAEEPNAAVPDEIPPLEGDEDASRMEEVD
Procedure, shortened: (§1)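 A431 cells treated 24 h after seeding for 24 h over a concentration range; 17-DMAG 0.2 µM as reference. Cells lysed in RIPA buffer with protease and phosphatase inhibitors, protein measured by Bradford. Equal protein run on SDS-PAGE and blotted to nitrocellulose, then probed for EGFR, Cdk4, Akt, Hsp70 and actin. ECL detection; densitometry normalized to β-actin. Run at least twice.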

[3] = target: Heat shock protein HSP 90-beta (Homo sapiens) (UniProt P08238); test: Inhibition of HSP90 in human A431 cells overexpressing EGFR assessed as induction of HSP70 protein expression after 24 hrs by Western blot analysis; assay type: cell-based; conditions: A-431; procedure, shortened: as §1
[4] = target: Heat shock protein HSP 90-beta (Homo sapiens) (UniProt P08238); test: Inhibition of HSP90 in human A431 cells overexpressing EGFR assessed as downregulation of CDK4 protein expression after 24 hrs by Western blot analysis; assay type: cell-based; conditions: A-431; procedure, shortened: as §1
[5] = target: Heat shock protein HSP 90-beta (Homo sapiens) (UniProt P08238); test: Inhibition of HSP90 in human A431 cells overexpressing EGFR assessed as downregulation of EGFR protein expression after 24 hrs by Western blot analysis; assay type: cell-based; conditions: A-431; procedure, shortened: as §1

Compound	IC50 [1]	IC50 (NCI-H460)	inhibition [2]	inhibition [3]	inhibition [4]	inhibition [5]
CC(C)c1cc(-n2nncc2-c2ccc(CN3CCN(c4ccccc4)CC3)cc2)c(O)cc1O	0.036 µM	0.52 µM	–	–	–	–
CC(C)c1cc(-n2cc(-c3ccc(CN4CCN(Cc5ccccc5)CC4)cc3)nn2)c(O)cc1O	0.295 µM	> 1 µM	–	–	–	–
CCNC(=O)c1nnn(-c2cc(C(C)C)c(O)cc2O)c1-c1ccc(CN(CC)CC)cc1	0.025 µM	0.011 µM	Dose-dependent effect	Dose-dependent effect	Dose-dependent effect	Dose-dependent effect
CC(C)c1cc(-n2nnc(C(=O)NC3CCCC3)c2-c2ccc(CN3CCOCC3)cc2)c(O)cc1O	0.027 µM	0.014 µM	Dose-dependent effect	Dose-dependent effect	Dose-dependent effect	Dose-dependent effect
CCNC(=O)c1nnn(-c2cc(C(C)C)c(OC(C)=O)cc2OC(C)=O)c1-c1ccc(CN2CCOCC2)cc1	> 1 µM	0.0065 µM	Dose-dependent effect	Dose-dependent effect	Dose-dependent effect	Dose-dependent effect
CCNC(=O)c1nnn(-c2cc(C(C)C)c(O)cc2O)c1-c1ccc(CN(CC)CCO)cc1	< 0.005 µM	0.056 µM	–	–	–	–
CC(C)c1cc(-n2nnc(C(=O)N3CCOCC3)c2-c2ccc(CN3CCOCC3)cc2)c(O)cc1O	0.27 µM	> 1 µM	–	–	–	–
CCNC(=O)c1nnn(-c2cc(C(C)C)c(O)cc2O)c1-c1ccc(CN2CCC[C@@H](O)C2)cc1	0.03 µM	0.052 µM	–	–	–	–
CCNC(=O)c1nnn(-c2cc(C(C)C)c(O)cc2O)c1-c1ccc(CNCC2CCCCC2)cc1	< 0.005 µM	0.0021 µM	Dose-dependent effect	Dose-dependent effect	Dose-dependent effect	Dose-dependent effect
CCNC(=O)c1nnn(-c2cc(C(C)C)c(O)cc2O)c1-c1ccc(CNC2CCCCC2)cc1	0.0068 µM	0.015 µM	–	–	–	–
CC(C)c1cc(-n2nncc2-c2ccc(CN3CCCC(O)C3)cc2)c(O)cc1O (stereo unspecified)	0.037 µM	0.045 µM	–	–	–	–
CCNC(=O)c1nnn(-c2cc(C(C)C)c(O)cc2O)c1-c1ccc(Cn2ccnc2)cc1	0.023 µM	0.028 µM	–	–	–	–
CCNC(=O)c1nnn(-c2cc(C(C)C)c(O)cc2O)c1-c1ccc(CN2CCCCC2CCO)cc1 (stereo unspecified)	0.01 µM	0.11 µM	–	–	–	–
CCNC(=O)c1nnn(-c2cc(C(C)C)c(O)cc2O)c1-c1ccc(CNCCN2CCOCC2)cc1	0.0148 µM	0.14 µM	Dose-dependent effect	Dose-dependent effect	Dose-dependent effect	Dose-dependent effect
CCNC(=O)c1nnn(-c2cc(C(C)C)c(O)cc2O)c1-c1ccc(CN2CCNCC2)cc1	< 0.005 µM	0.25 µM	–	–	–	–
CCNC(=O)c1nnn(-c2cc(C(C)C)c(O)cc2O)c1-c1ccc(CN2CC[C@H](N(C)C)C2)cc1	0.013 µM	0.085 µM	–	–	–	–

Compound	IC50 [1]	IC50 (NCI-H460)	inhibition [2]	inhibition [3]	inhibition [4]	inhibition [5]
CCCCCCCNC(=O)c1nnn(-c2cc(C(C)C)c(O)cc2O)c1-c1ccc(CN2CCOCC2)cc1	0.033 µM	0.045 µM	–	–	–	–
CCNC(=O)c1nnn(-c2cc(C(C)C)c(O)cc2O)c1-c1ccc(CN2CCN(C)CC2)cc1	< 0.005 µM	0.047 µM	–	–	–	–
CCNC(=O)c1nnn(-c2cc(C(C)C)c(O)cc2O)c1-c1ccc(CN2CCCC2)cc1	< 0.005 µM	0.003 µM	–	–	–	–
CC(C)c1cc(-n2cc(-c3ccc(CN4CCN(c5ccccc5)CC4)cc3)nn2)c(O)cc1O	0.32 µM	> 1 µM	–	–	–	–
CCNC(=O)c1nnn(-c2cc(C(C)C)c(O)cc2O)c1-c1ccc(CN2CCCCC2)cc1	0.021 µM	0.006 µM	Dose-dependent effect	Dose-dependent effect	Dose-dependent effect	Dose-dependent effect
CCNC(=O)c1nnn(-c2cc(C(C)C)c(O)cc2O)c1-c1ccc(CN2CCC(N(C)C)CC2)cc1	< 0.005 µM	0.12 µM	–	–	–	–
CC(C)c1cc(-n2nncc2-c2ccc(CN3CCN(Cc4ccccc4)CC3)cc2)c(O)cc1O	0.027 µM	0.18 µM	–	–	–	–
CCNC(=O)c1nnn(-c2cc(C(C)C)c(O)cc2O)c1-c1ccc(CN2CCC[C@H](O)C2)cc1	0.023 µM	0.07 µM	–	–	–	–
CC(C)c1cc(-n2nncc2-c2ccc(CN3CCOCC3)cc2)c(O)cc1O	0.035 µM	0.15 µM	–	–	–	–
CC(C)c1cc(-n2nnc(C(=O)NCCCl)c2-c2ccc(CN3CCOCC3)cc2)c(O)cc1O	0.017 µM	0.0043 µM	–	–	–	–
CCNC(=O)c1nnn(-c2cc(C(C)C)c(O)cc2O)c1-c1ccc(CNCCCN(CC)CC)cc1	0.012 µM	0.412 µM	–	–	–	–
CCNC(=O)c1nnn(-c2cc(C(C)C)c(O)cc2O)c1-c1ccc(CNC2CCN(C)CC2)cc1	0.032 µM	> 1 µM	–	–	–	–
CCNC(=O)c1nnn(-c2cc(C(C)C)c(O)cc2O)c1-c1ccc(CNCCN(CC)CC)cc1	0.015 µM	0.2 µM	–	–	–	–
CC(C)c1cc(-n2nnc(C(=O)N[C@H](C(=O)O)C(C)C)c2-c2ccc(CN3CCOCC3)cc2)c(O)cc1O	0.181 µM	> 1 µM	–	–	–	–
CC(C)c1cc(-n2nnc(C(=O)NC3CCCCC3)c2-c2ccc(CN3CCOCC3)cc2)c(O)cc1O	0.095 µM	0.046 µM	–	–	–	–

— ChEMBL document CHEMBL3232837, “Synthesis and evaluation of new Hsp90 inhibitors based on a 1,4,5-trisubstituted 1,2,3-triazole scaffold” (J Med Chem, 2014)
